In article PMC5797940 (Nature, 2013):

What was measured:
FRα = conditions: O4 replaced by an amino group; cited from earlier work
reduced folate carrier = conditions: folate-binding affinity of reduced folate carrier; cited from earlier work
human FRα = human FRα (Homo sapiens, UniProt P15328); experiment: saturation radioligand-binding assay with [^3H]-folic acid, wild-type FRα–Fc; conditions: fully glycosylated FRα–Fc
[1] = test system: FRα Y175, K136 and R106 alanine mutants; experiment: saturation radioligand-binding assay, FRα Y175, K136 and R106 mutants; design: species or system human; conditions: mutations of Y175, K136 and R106 (bond lengths ≥3.1 Å)
How it was run: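 Human FRα alanine mutants made by site-directed mutagenesis, expressed as Fc fusions in transiently transfected HEK293 cells and Ni-NTA purified. 40 nM protein captured on protein G wells (25 mM Tris pH 8.0, 150 mM NaCl, 0.1% Triton X-100) for 40 min. Ligand stripped at pH 3.5 for 1 min. Then 40 min with varied [³H]-folic acid, two washes, scintillation counting. Kd by nonlinear regression, as fold versus wild type.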

human FRα, sequence (P15328 23-234): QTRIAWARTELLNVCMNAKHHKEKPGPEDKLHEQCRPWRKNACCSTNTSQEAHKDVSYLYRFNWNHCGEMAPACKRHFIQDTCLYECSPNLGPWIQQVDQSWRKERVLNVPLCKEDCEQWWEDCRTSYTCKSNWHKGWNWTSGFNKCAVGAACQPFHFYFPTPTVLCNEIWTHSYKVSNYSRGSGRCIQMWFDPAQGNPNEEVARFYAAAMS

Nc1nc(N)c2nc(CNc3ccc(C(=O)N[C@@H](CCC(=O)O)C(=O)O)cc3)cnc2n1 [aminopterin]
affinity for FRα compared with folic acid (FRα): reduced affinity

Nc1nc(=O)c2nc(CNc3ccc(C(=O)N[C@@H](CCC(=O)O)C(=O)O)cc3)cnc2[nH]1 [folate]
Km (reduced folate carrier): 1 to 10 µM

Nc1nc(=O)c2nc(CNc3ccc(C(=O)N[C@@H](CCC(=O)O)C(=O)O)cc3)cnc2[nH]1 [folic acid]
folic acid-binding affinity compared with the deglycosylated protein (human FRα): similar
effect of the mutation on folic acid binding [1]: little effect

CN(Cc1cnc2nc(N)nc(N)c2n1)c1ccc(C(=O)N[C@@H](CCC(=O)O)C(=O)O)cc1 [methotrexate]
affinity for FRα compared with folic acid (FRα): reduced affinity
